Screening results: PubChem BioAssay, several laboratories
pPAFAH FP inh = pPAFAH enzyme inhibitors, primary screen, biochemical, fluorescence polarization, human | recombinant pPAFAH, FP-rhodamine probe fluorescence polarization | Platelet-activating factor acetylhydrolase (Homo sapiens), Q13093 | inhibition, % at 3.39 µM | 1.5% of 330,000 active | AID 463082, 2010;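 active = inhibition above the mean inhibition across the screen plus 3 SD, cut at about 25% in these data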;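 also: inhibitors block binding of the rhodamine activity-based probe so polarization drops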
PREPL inh = PREPL enzyme inhibitors, primary screen, biochemical, fluorescence polarization; Prolyl endopeptidase-like (Homo sapiens), Q4J6C6; recombinant PREPL, fluorescence polarization activity-based probe; inhibition, % at 5.96 µM; 0.68% of 320,000 active; AID 2751, 2010; in the data active = inhibition above about 43%
PAFAH2 inh = PAFAH2 enzyme inhibitors, primary screen, biochemical, fluorescence polarization, human; inhibition, % at 3.39 µM; 0.99% of 340,000 active; recombinant PAFAH2, FP-rhodamine activity probe;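 active = inhibition above the mean over all tested compounds plus 3 SD, cut at about 30% in these data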;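 also: inhibitors block probe labeling of enzyme so polarization drops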
PAFAH1B3 inh = PAFAH1B3 enzyme inhibitors, primary screen, biochemical, fluorescence polarization, human; Platelet-activating factor acetylhydrolase IB subunit alpha1 (Homo sapiens), Q15102; recombinant PAFAH1B3, FP-rhodamine probe; inhibition, % at 3.39 µM; 0.28% of 340,000 active;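 active = inhibition above the screen-wide average of all tested compounds plus 3 SD, cut at about 25% in these data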
Target sequence (Q15102 whole entry, looked up): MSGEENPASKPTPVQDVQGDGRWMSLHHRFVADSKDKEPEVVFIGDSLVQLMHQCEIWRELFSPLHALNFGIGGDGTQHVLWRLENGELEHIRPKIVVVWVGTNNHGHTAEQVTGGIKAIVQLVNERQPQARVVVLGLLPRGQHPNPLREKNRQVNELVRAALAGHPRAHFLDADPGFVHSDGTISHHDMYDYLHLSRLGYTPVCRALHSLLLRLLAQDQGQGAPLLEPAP
PAFAH1B2 inh = PAFAH1B2 enzyme inhibitors, primary screen, biochemical, fluorescence polarization, human. Platelet-activating factor acetylhydrolase IB subunit alpha2 (Homo sapiens), P68402. recombinant PAFAH1B2, FP-rhodamine activity probe. inhibition, % at 3.39 µM. 1.2% of 340,000 active. AID 492953, 2010;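 active = inhibition above the mean of all tested compounds plus 3 SD, cut at about 24% in these data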
Target sequence (P68402 whole entry, looked up): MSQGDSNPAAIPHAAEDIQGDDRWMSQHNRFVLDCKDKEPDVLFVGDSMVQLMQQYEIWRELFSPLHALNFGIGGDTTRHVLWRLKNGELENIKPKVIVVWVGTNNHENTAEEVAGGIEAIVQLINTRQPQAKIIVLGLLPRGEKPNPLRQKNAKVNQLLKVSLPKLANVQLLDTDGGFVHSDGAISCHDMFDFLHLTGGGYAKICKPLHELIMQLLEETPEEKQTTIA
Apaf1 inhib = inhibitors of human Apaf-1 apoptosome, primary screen, biochemical, DEVD-Rh110 fluorescence, uHTS; reconstituted apoptosome caspase-3 activity; Apoptotic protease-activating factor 1 (Homo sapiens), O14727; 0.71% of 330,000 active; inhibition, % at 20 µM; active = inhibition of at least 40% at 20 µM
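System: Apoptosome proteins | Medium: Hepes pH 7.5 with detergent and BSA | Also added: Cytochrome c trigger plus (Z-DEVD)2-Rh110 caspase-3 substrate | Incubation: 30 min compound preincubation, 50 min activation, room temperature | Detection: Rhodamine 110 fluorescence at Ex 480/Em 540 nm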
A number is an active result; n = inactive; x = no result given. Most compounds without a hit are left out; they make up all but 3.5% or so of the library.

SMILES	pPAFAH FP inh	PREPL inh	PAFAH2 inh	PAFAH1B3 inh	PAFAH1B2 inh	Apaf1 inhib
CCCc1ccc2oc(C(=O)N3CCC(COC)C3)c(C)c2c1 (centres undefined)	27	n	n	n	n	n
O=C1C=C(NCCc2cc(Br)c(O)c(Br)c2)C(=O)c2ncccc21	x	x	37	68	28	x
Nc1nc(NCC(=O)O)nc(NCc2ccccc2)c1[N+](=O)[O-]	n	n	n	n	27.7	n
Cc1ccc(S(=O)(=O)Nc2ccc(-c3nc4ccc(C)cc4s3)cc2)cc1	26.1	n	n	n	n	n
COc1ccc(C(=O)N(CCc2ccccc2)Cc2ccccc2)cc1S(=O)(=O)N1CCOCC1	26.8	n	n	n	n	45.0
Cc1cc(C(=O)COC(=O)c2ccc3c(c2)NC(=O)CS3)c(C)n1CCc1ccc(Cl)cc1	n	n	n	n	n	n
O=S(=O)(NCCCc1ccccc1)c1ccc(Cl)cc1	n	n	n	n	26	n
Cc1ccccc1NS(=O)(=O)c1ccc(NC(=O)c2nc3ncccn3n2)cc1	29.1	n	n	n	n	n
CCOc1ccccc1CNc1ccc(O)cc1	x	x	35	26	n	x
NC(=O)/C(=C/c1ccco1)C(N)=S	25.8	n	n	n	n	n
C[C@H](CO)N1C[C@H](C)[C@@H](CN(C)C(=O)Nc2ccc(C(F)(F)F)cc2)Oc2c(NS(=O)(=O)c3cccs3)cccc2C1=O	n	n	n	n	25.1	n
CC1(c2ccc(OC(F)F)cc2)NC(=O)N(CC(=O)Nc2ccc(Cl)cc2F)C1=O (centres undefined)	n	n	n	n	n	n
CCN(CC)C(=O)[C@H]1CC(CC(=O)NC/C=C(\C)CCC=C(C)C)C(=O)N2CCc3c([nH]c4ccccc34)[C@]12C (some centres undefined)	27.5	n	n	n	n	n
CCOC(=O)N1CCN(C(=O)CSc2nc(CC)nc3c2c(=O)n(C)c(=O)n3C)CC1	n	n	n	n	n	n
O=[N+]([O-])c1cc(/C=N\Nc2nc(-c3ccccc3)cs2)ccc1O	31.0	n	32.1	n	n	n
Cc1ccc(NC(=O)COC(=O)[C@H](C)N2C(=O)C3CC=CCC3C2=O)cc1S(=O)(=O)N(C)C (some centres undefined)	n	n	n	n	n	n
Cc1ccc(C2=NC(=O)/C(=C/c3cc(O)c(O)c(Br)c3)S2)cc1	x	x	78.0	47.7	36.6	n
O=C(O)c1ccn2c(C(=O)c3ccccc3)c(-c3ccccc3)cc2c1	n	n	n	n	38.0	n
C=CCN1CC2(c3ccccc3)CN(CC=C)CC(c3ccccc3)(C1)C2=O	n	n	n	n	n	n
CCC(=O)Nc1nc(C)c(-c2csc(Nc3cccc(O)c3)n2)s1	32.1	n	n	n	n	n
O=C(N1CCOCC1)N1CCN(S(=O)(=O)c2ccc(Cl)cc2)CC1	n	n	n	n	24.9	n
CCN(CC)C(=O)[C@H]1C[C@H](CC(=O)NC/C=C(\C)CCC=C(C)C)C(=O)N2CCc3c([nH]c4cc(-c5ccco5)ccc34)[C@]12C	32.8	x	n	n	n	n
O=C(COC(=O)c1c[nH]c2ccccc12)Nc1cccc(F)c1	25.1	n	81.3	n	n	n
Cc1ccc(NC2=C(Cl)C(=O)c3ccccc3C2=O)cc1	n	n	n	n	n	x
CCC(=O)NC(c1ccc(C)cc1)c1cc([N+](=O)[O-])c2cccnc2c1O (centres undefined)	32	n	n	n	n	x
SMILES	pPAFAH FP inh	PREPL inh	PAFAH2 inh	PAFAH1B3 inh	PAFAH1B2 inh	Apaf1 inhib
CCc1ccc(OCC(=O)NC2CC(C)(C)NC(C)(C)C2)cc1	n	n	n	n	n	n
COc1ccc(NS(=O)(=O)c2ccc(N3CCOCC3)c(NC(=O)c3cccc(F)c3)c2)cc1	32.8	n	n	n	n	n
CCOC(=O)c1cnc(-n2cc(C)cn2)nc1NCc1ccc2c(c1)OCO2	n	58	n	n	n	n
Cc1c(C(=O)c2ccc(Cl)cc2[N+](=O)[O-])c2ccccn2c1CCC#N	n	n	n	n	n	n
CC1=NN(c2ccccc2)C(=O)/C1=C\c1cn(-c2ccccc2)nc1C	n	n	n	n	n	n
Cc1cn([C@@H](CCCCNC(=O)OC(C)(C)C)C(=O)NCCCCCCCCCCC(=O)N2CCN(C(=O)OC(C)(C)C)CC2)nn1	n	n	n	n	n	n
Cc1cccc(OCc2nnc(SCC(=O)Nc3nccs3)o2)c1	n	n	n	n	n	n
COc1cccc([C@@H]2CC=C(C(=O)O)[C@H](c3ccc(F)cc3)N2S(=O)(=O)c2ccc(C)cc2)c1	n	n	n	n	26.3	n
CC(=O)Nc1ccc(S(=O)(=O)Nc2nnc(CC(C)(C)C)s2)cc1	n	n	n	n	n	n
Cc1ccc(C(=O)Nc2ccc(S(=O)(=O)N3CCN(C)CC3)cc2)o1	n	n	n	n	n	n
Cc1ccc(Cl)cc1NS(=O)(=O)Cc1ccccc1	30.5	n	n	n	n	n
CC1(OC(=O)c2cnc3ccccc3n2)C(=O)C=C2C=C(C3CC3)OC=C2C1=O (centres undefined)	50	n	x	x	x	n
O=C(Cc1ccccc1)c1ccc(N2CCOCC2)cc1	x	x	n	n	n	x
O=[N+]([O-])c1cncn1CCN1CCOCC1	x	x	n	n	n	x
CCCCc1cc(=O)oc2cc(C)c(CN3CCCC3)c(O)c12	30.2	n	n	n	n	n
NS(=O)(=O)c1ccc(NC(=O)CSc2nc3ccccc3n2-c2ccccc2)cc1	32	n	n	n	n	n
O=C(CN(c1ccc(F)cc1)S(=O)(=O)c1ccccc1)NC1CCCCCC1	n	n	n	n	n	n
NC(=O)C1CCCN(S(=O)(=O)c2ccc(Br)cc2)C1 (centres undefined)	n	n	n	n	28	n
CS(=O)c1ccc(-n2c(=O)n(Cc3ccccc3)c(=O)c3[nH]cnc32)cc1 (centres undefined)	n	n	n	n	n	n
S=C(Nc1ccc(Cl)c(Cl)c1)NC1CCCCC1	n	n	n	n	n	n
O=C(OCC(=O)c1ccc[nH]1)c1ccc(Br)cc1	n	n	n	n	n	n
O=C(CSc1nc2ccccc2s1)NCCOc1ccccc1	n	n	n	n	27	n
Cc1noc(C)c1COc1ccc(CC(=O)NC2CCCCCC2)cc1	n	n	n	n	n	n
Cc1ccc(C)c(NC(=O)COC(=O)c2cccc(S(=O)(=O)N3CCCCC3)c2)c1	n	n	n	n	n	n
CC(C)Cc1ccc(C(C)NC(=O)Cc2ccc(S(=O)(=O)N3CCOCC3)s2)cc1 (centres undefined)	29.9	n	n	n	n	n
COc1ccc(N2Cc3ccc(C(=O)N/N=C\c4ccc(O)cc4O)cc3C2)cc1	39	n	x	x	x	n
O=S1(=O)CCOCCCN1Cc1ccccc1F	n	n	n	n	n	n
